Experimental data from different studies.
Compare with care: the assays were run in different laboratories. Values after ≈ are worked out from the molar mass of the structure shown.
Organism: Staphylococcus aureus

| SMILES | assay | system | conditions | quantity | value |
| --- | --- | --- | --- | --- | --- |
| CCOC(=O)C1=C(C)N2NC(c3ccccc3O)N(C(Cc3c[nH]c4ccccc34)C(=O)O)C2=NC1c1ccc(Cl)cc1 (stereo not drawn) | microbial killing |  | drug-resistant strain | MBC | 100 µg/mL |
| Cc1c(NN=C(C#N)C2=NC(=O)CS2)c(=O)n(-c2ccccc2)n1C | microbial killing, broth dilution |  |  | MBC | 1 µg/mL |
| O=C(O)c1cn(C2CC2)c2cc(N3CCNCC3)c(F)cc2c1=O | microbial killing |  |  | MBC | 0.019 µg/mL |
| O[C@]12C=C(c3nccc4c3[nH]c3ccccc34)[C@@H]3CCN(CCCC/C=C\CC1)C[C@@]31C[C@@H]3/C=C\CCCCN3[C@H]12 | microbial growth | MRSA | drug-resistant strain | IC50 | 0.7 µg/mL (≈ 1.28 µM) |
| O=C(O)c1cn(C2CC2)c2cc(N3CCNCC3)c(F)cc2c1=O | microbial growth | SG511 | 5 µg/mL, 20 h | inhibition zone | 25 mm |
| O=C(Sc1cccccc1=O)c1ccccc1 | microbial growth, broth dilution | ATCC29213 |  | MIC80 | 13.2 µM (≈ 3.2 µg/mL) |
| CC(=O)Oc1cccc2c1[nH]c1c(C3=C[C@@]4(OC(C)=O)CC/C=C\CCCCN5CC[C@@H]3[C@]3(C[C@@H]6/C=C\CCCCN6[C@H]34)C5)nccc12 | microbial killing | MRSA | drug-resistant strain | MFC | > 20 µg/mL |
| O=C(O)c1cn(C2CC2)c2cc(N3CCNCC3)c(F)cc2c1=O | microbial growth | ATCC29213 |  | IC50 | 0.13 µg/mL (≈ 0.392 µM) |
| CN[C@H](CC(C)C)C(=O)N[C@H]1C(=O)N[C@@H](CC(N)=O)C(=O)N[C@H]2C(=O)N[C@H]3C(=O)N[C@H](C(=O)N[C@H](C(=O)O)c4cc(O)cc(O)c4-c4cc3ccc4O)[C@H](O)c3ccc(c(Cl)c3)Oc3cc2cc(c3O[C@@H]2O[C@H](CO)[C@@H](O)[C@H](O)[C@H]2O[C@H]2C[C@](C)(N)[C@H](O)[C@H](C)O2)Oc2ccc(cc2Cl)[C@H]1O | microbial killing, broth dilution | ATCC6538 |  | MBC | 2 µM |
| CC1(C)S[C@@H]2[C@H](NC(=O)[C@H](N)c3ccccc3)C(=O)N2[C@H]1C(=O)O | microbial growth, well diffusion | ATCC25923 | 60000 µg/mL | inhibition zone | 35 mm |
| CC1(c2ccccc2O)Nn2c(nc(-c3ccc(Cl)cc3)c(C#N)c2=O)N1C(Cc1c[nH]c2ccccc12)C(=O)O (stereo not drawn) | microbial killing |  | drug-resistant strain | MBC | 100 µg/mL |
| COc1ccccc1Nc1cccc2nccnc12 | microbial growth | RN4220 |  | EC50 | 20 µM |
